This is an account of results in ChEMBL document CHEMBL1130247, “Antirhino/enteroviral vinylacetylene benzimidazoles: a study of their activity and oral plasma levels in mice” (J Med Chem, 1997).

The subject of one data set is rhinovirus B14. Kind of data set: Antiviral activity against human rhinovirus 14 using plaque reduction assay in HeLa cell lines. Particulars: Rhinovirus B. The data set is classed as functional, organism-based, human rhinovirus type 14.
A short description of data set [1]: Oral plasma concentration in mice at 100 mg/kg dosage within 4-hr time frame. Type of data set: ADME, organism-based. More on the design: route oral, dose 100 mg/kg. Particulars: mouse.
In data set [2] the test system is Coxsackievirus. As to the kind of experiment: Antiviral activity against coxsackie virus A21. The data set is classed as functional, organism-based. The procedure, abridged:
(§1)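 HeLa monolayers in MEM with 5% FBS and 10 mM MgSO4, infected with virus for 1–2 h at room temperature. Overlay of 1.5% agarose mixed 1:1 with 2× MEM (2% FBS) holding graded compound concentrations, diluted in DMSO from a 20 mg/mL stock. Incubated at 37 °C until DMSO-control plaques reached optimal size. Formalin-fixed, crystal violet-stained, plaques counted in duplicate wells. IC50 by Reed–Muench.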

In a further data set the test system is Enterovirus C. Kind of data set: Antiviral activity against poliovirus 1. Type of data set: functional, organism-based. The procedure, abridged: as §1
A short description of data set [3]: Antiviral activity against human rhinovirus 14 (HRV-14) using CPE/XTT assay in human tumor cell lines. The data set is classed as organism-based, human rhinovirus type 14. Particulars: read-out: TC50 (the source's name). Summed up:
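Cytopathic-effect assay run by an earlier published method, except that surviving host cells were quantified with XTT substrate instead of crystal violet staining.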
A general note: Tetrazolium assays rely on reduction of a dye to a coloured formazan, in cell work by metabolically active cells.

Data set [4] has as its system Human rhinovirus sp. As to the kind of experiment: Antiviral activity against human rhinovirus 16. The data set is classed as functional, organism-based.
The test system of data set [5] is Human rhinovirus sp. Kind of data set: Antiviral activity against human rhinovirus 2. Type of data set: functional, organism-based.
In data set [6] the test system is Human rhinovirus sp. As to the kind of experiment: Antiviral activity against human rhinovirus 1A. Type of data set: functional, organism-based.
In data set [7] the test system is Coxsackievirus. As to the kind of experiment: Antiviral activity against coxsackie virus B3. Type of data set: functional, organism-based. The procedure, abridged: as §1
The test system of data set [8] is Coxsackievirus. Kind of data set: Antiviral activity against coxsackie virus A21M. Type of data set: functional, organism-based. The note with it: Coxsackievirus; read-out: IC50.

≈ marks a conversion by molar mass, not a printed value.

In general, IC50 refers to the point on the concentration scale where inhibition reaches its midpoint. In general, Cmax refers to the highest concentration seen after dosing. For `C#C/C=C(/c1ccc2nc(N)n(S(=O)(=O)C(C)C)c2c1)c1ccccc1F`, the IC50 in the data set with rhinovirus B14 is 0.092 µg/mL (≈ 0.24 µM); in the data set on Coxsackievirus [2], 0.079 µg/mL (≈ 0.206 µM); in the data set with Enterovirus C it was 0.045 µg/mL (≈ 0.117 µM); in the data set with Human rhinovirus sp. [4] it was 0.07 µg/mL (≈ 0.183 µM); in the data set with Human rhinovirus sp. [5] it was 0.05 µg/mL (≈ 0.13 µM); with Human rhinovirus sp. [6], 0.035 µg/mL (≈ 0.0913 µM). Further, the IC50 is 0.05 µg/mL (≈ 0.13 µM) with Coxsackievirus [7] and 0.1 µg/mL (≈ 0.261 µM) in the data set with Coxsackievirus [8]. This compound also returned a Cmax in data set [1] of 9200 ng/mL. Further, the CC50 in data set [3] was determined as 66 µg/mL (≈ 172 µM).

On to `CC(C)S(=O)(=O)n1c(N)nc2ccc(/C(=N/O)c3ccccc3)cc21` [ENVIROXIME], for which the Cmax in data set [1] is 890 ng/mL.

As to `C#C/C=C(\c1ccc(OC)cc1)c1ccc2nc(N)n(S(=O)(=O)C(C)C)c2c1`, the IC50 with rhinovirus B14 came out at 0.059 µg/mL (≈ 0.149 µM); in the data set with Coxsackievirus [2] it was 0.047 µg/mL (≈ 0.119 µM); in the data set on Enterovirus C, 0.04 µg/mL (≈ 0.101 µM); in the data set with Human rhinovirus sp. [4] it was 0.029 µg/mL (≈ 0.0733 µM); with Human rhinovirus sp. [5] it was 0.041 µg/mL (≈ 0.104 µM); in the data set with Human rhinovirus sp. [6], 0.03 µg/mL (≈ 0.0759 µM). Also, the IC50 in the data set with Coxsackievirus [7] was 0.055 µg/mL (≈ 0.139 µM); with Coxsackievirus [8], 0.051 µg/mL (≈ 0.129 µM). For the same compound, in [3], the CC50 was determined as 5.2 µg/mL (≈ 13.1 µM).

Turning to `C#C/C=C(\c1cccc(Cl)c1)c1ccc2nc(N)n(S(=O)(=O)C(C)C)c2c1`, the IC50 in the data set with rhinovirus B14 stood at 0.21 µg/mL (≈ 0.525 µM); with Coxsackievirus [2] it was 0.23 µg/mL (≈ 0.575 µM); in the data set with Enterovirus C, 0.15 µg/mL (≈ 0.375 µM); with Human rhinovirus sp. [4], 0.19 µg/mL (≈ 0.475 µM); in the data set with Human rhinovirus sp. [5] it was 0.12 µg/mL (≈ 0.3 µM); with Human rhinovirus sp. [6], 0.13 µg/mL (≈ 0.325 µM). For the same compound, the values for the IC50 in the data set with Coxsackievirus [7] and in the data set with Coxsackievirus [8] were 0.17 µg/mL (≈ 0.425 µM) and 0.18 µg/mL (≈ 0.45 µM), respectively. Moreover, the Cmax in data set [1] worked out at 18000 ng/mL. In addition, in data set [3], the CC50 stood at 20 µg/mL (≈ 50 µM).

On to `C#C/C=C(\c1cccc(F)c1)c1ccc2nc(N)n(S(=O)(=O)C(C)C)c2c1`, for which the IC50 with rhinovirus B14 stood at 0.06 µg/mL (≈ 0.156 µM); in the data set with Coxsackievirus [2] it was 0.085 µg/mL (≈ 0.222 µM); with Enterovirus C, 0.037 µg/mL (≈ 0.0965 µM); with Human rhinovirus sp. [4] it was 0.057 µg/mL (≈ 0.149 µM); in the data set on Human rhinovirus sp. [5] it was 0.069 µg/mL (≈ 0.18 µM); with Human rhinovirus sp. [6], 0.027 µg/mL (≈ 0.0704 µM). The IC50 in the data set on Coxsackievirus [7] turned out to be 0.032 µg/mL (≈ 0.0835 µM); in the data set on Coxsackievirus [8], 0.046 µg/mL (≈ 0.12 µM). Also, the highest level in data set [1] (Cmax) was 12000 ng/mL. Moreover, the CC50 in data set [3] is 5.3 µg/mL (≈ 13.8 µM).

In the case of `C#C/C=C(\c1ccc(N(C)C)cc1)c1ccc2nc(N)n(S(=O)(=O)C(C)C)c2c1`, the IC50 in the data set with rhinovirus B14 turned out to be 0.117 µg/mL (≈ 0.286 µM); in the data set on Coxsackievirus [2], 0.14 µg/mL (≈ 0.343 µM); in the data set with Enterovirus C it was 0.059 µg/mL (≈ 0.144 µM); in the data set with Human rhinovirus sp. [4], 0.08 µg/mL (≈ 0.196 µM); with Human rhinovirus sp. [5] it was 0.06 µg/mL (≈ 0.147 µM); in the data set with Human rhinovirus sp. [6], 0.048 µg/mL (≈ 0.117 µM). In addition, the IC50 in the data set with Coxsackievirus [7] came to 0.06 µg/mL (≈ 0.147 µM); with Coxsackievirus [8] it was 0.13 µg/mL (≈ 0.318 µM). In addition, the Cmax in data set [1] is 210 ng/mL. The CC50 in data set [3] was 5.3 µg/mL (≈ 13 µM).

Take `C#C/C=C(\c1ccccc1)c1ccc2nc(N)n(S(=O)(=O)C(C)C)c2c1F`: in the data set with rhinovirus B14, it took 2.8 µg/mL (≈ 7.3 µM) to reach half-maximal inhibition (IC50). The same compound showed a Cmax in data set [1] of 520 ng/mL. In addition, the CC50 in [3] is 57 µg/mL (≈ 149 µM).

`C#C/C=C(\c1ccccc1)c1ccc2nc(N)n(S(=O)(=O)C(C)C)c2c1`: the IC50 with rhinovirus B14 turned out to be 0.094 µg/mL (≈ 0.257 µM); in the data set with Coxsackievirus [2], 0.037 µg/mL (≈ 0.101 µM); in the data set on Enterovirus C, 0.037 µg/mL (≈ 0.101 µM); in the data set with Human rhinovirus sp. [4] it was 0.039 µg/mL (≈ 0.107 µM); in the data set with Human rhinovirus sp. [5] it was 0.065 µg/mL (≈ 0.178 µM); in the data set with Human rhinovirus sp. [6], 0.033 µg/mL (≈ 0.0903 µM). Also, the IC50 was 0.1 µg/mL (≈ 0.274 µM) with Coxsackievirus [7] and 0.089 µg/mL (≈ 0.244 µM) in the data set with Coxsackievirus [8]. Moreover, in [3], the CC50 amounted to 11 µg/mL (≈ 30.1 µM).

Take `C#C/C=C(\c1cccc(F)c1)c1ccc2nc(N)n(S(=O)(=O)N(C)C)c2c1`: the IC50 with rhinovirus B14 was found to be 0.061 µg/mL (≈ 0.159 µM); in the data set on Coxsackievirus [2], 0.1 µg/mL (≈ 0.26 µM); in the data set on Enterovirus C, 0.047 µg/mL (≈ 0.122 µM); in the data set on Human rhinovirus sp. [4] it was 0.04 µg/mL (≈ 0.104 µM); in the data set on Human rhinovirus sp. [5] it was 0.05 µg/mL (≈ 0.13 µM); with Human rhinovirus sp. [6], 0.053 µg/mL (≈ 0.138 µM). Moreover, the IC50 in the data set on Coxsackievirus [7] amounted to 0.07 µg/mL (≈ 0.182 µM); in the data set with Coxsackievirus [8], 0.09 µg/mL (≈ 0.234 µM). For the same compound, the Cmax in [1] came out at 8400 ng/mL. Besides, in data set [3], the CC50 is above 100 µg/mL.

In the case of `C#C/C=C(/c1ccc2nc(N)n(S(=O)(=O)C(C)C)c2c1)c1cc(F)ccc1F`, the IC50 with rhinovirus B14 was found to be 0.11 µg/mL (≈ 0.274 µM); with Coxsackievirus [2], 0.069 µg/mL (≈ 0.172 µM); in the data set with Enterovirus C it was 0.032 µg/mL (≈ 0.0797 µM); in the data set on Human rhinovirus sp. [4] it was 0.099 µg/mL (≈ 0.247 µM); with Human rhinovirus sp. [5] it was 0.079 µg/mL (≈ 0.197 µM); with Human rhinovirus sp. [6], 0.096 µg/mL (≈ 0.239 µM). In addition, the IC50 in the data set on Coxsackievirus [7] and in the data set on Coxsackievirus [8] was 0.1 µg/mL (≈ 0.249 µM) throughout. Further, in [1], the highest level (Cmax) was 9300 ng/mL. Also, in data set [3], the CC50 is 63 µg/mL (≈ 157 µM).
